Sampled rows, rich in hits. Any-hit rate of the full collection: about 2.5%.
ABCB1 inh = inhibitors of human ABCB1 transporter, ABCG2 counter-screen; CCRF-Adr cells, JC-1 efflux, flow cytometry; P08183; hit rate 0.067% among 190,000; inhibition, % at 6.6 µM; in the data active means inhibition above about 40%;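 further: higher value means more JC-1 retained so stronger ABCB1 efflux block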
ABCG2 inh = blocks JC-1 efflux by human ABCG2 transporter. hit rate 0.1% among 190,000. IgMXP3 cells, flow cytometry. inhibition, % at 6.6 µM;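 active means inhibition above 80%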
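System: two drug-resistant human cell lines, ABCG2 and ABCB1; controls: nicardipine high and DMSO low controls; times: 10 min exposure at 25 °C with rotation, no wash; detection: flow cytometry of retained JC-1 fluorescence; read-out basis: percent efflux inhibition, scaled nicardipine 100% to DMSO 0%; doses: one concentration, 6.6 µM final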
Efflux pump inh = inhibitors of Candida antifungal efflux pumps expressed in yeast; S. cerevisiae Candida pump triplex, Nile Red efflux; inhibition, % at 10 µM; hit rate 0.44% among 330,000; AID 485275;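 active means plate passing quality check with inhibition over a set limit, or well fluorescence over plate mean plus 4 SD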;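 further: Nile Red retained in pooled yeast measured as flow cytometry median fluorescence; higher means more Nile Red kept so more efflux inhibition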
MEKK3 PB1 HTS = MEKK3-MEK5 PB1 interaction, increase or decrease; Q99759; bead-based flow cytometry, Alexa488-MEK5 binding to MEKK3; actives lie on both sides; 0 = blocked by unlabeled MEK5, 100 = vehicle; binding response (% of control), % at 10 µM; hit rate 1.4% among 290,000;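 active means binding response more than 3 SD above or below the average of its plate-row segment, actives on both sides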;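 further: Alexa488 bead fluorescence after subtracting the streptavidin-only scavenger bead signal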
Target sequence (Q99759 whole entry, looked up): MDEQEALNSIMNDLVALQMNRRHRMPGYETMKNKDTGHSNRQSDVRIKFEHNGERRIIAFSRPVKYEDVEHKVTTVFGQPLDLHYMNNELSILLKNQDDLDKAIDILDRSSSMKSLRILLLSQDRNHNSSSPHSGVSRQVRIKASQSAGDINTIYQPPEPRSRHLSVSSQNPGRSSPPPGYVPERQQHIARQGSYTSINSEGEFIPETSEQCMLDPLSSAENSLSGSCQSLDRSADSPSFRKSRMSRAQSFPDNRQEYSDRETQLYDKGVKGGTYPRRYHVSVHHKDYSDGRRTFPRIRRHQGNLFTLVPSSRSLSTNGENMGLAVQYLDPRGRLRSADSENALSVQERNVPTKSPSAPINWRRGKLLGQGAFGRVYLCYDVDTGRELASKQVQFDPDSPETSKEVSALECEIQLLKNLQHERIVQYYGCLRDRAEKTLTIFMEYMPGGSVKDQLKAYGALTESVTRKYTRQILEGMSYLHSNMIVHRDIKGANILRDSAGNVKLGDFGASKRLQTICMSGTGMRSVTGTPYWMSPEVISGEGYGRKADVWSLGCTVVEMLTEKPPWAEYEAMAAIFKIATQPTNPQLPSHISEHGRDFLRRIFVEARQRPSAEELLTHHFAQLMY
MEKK2mut PB1 HTS = signal of MEK5 binding to mutant human MEKK2 PB1 domain | bead flow cytometry, Alexa488-MEK5 binding to MEKK2 mutant | percent response, % at 10 µM | hit rate 0.35% among 290,000 | AID 1530; in the data active means percent response above about 24%, passing the limit was not always enough
MEKK2wt PB1 HTS = raises or lowers MEK5 binding to wildtype human MEKK2 PB1 domain | binding response (% of control), % at 10 µM | bead flow cytometry, Alexa488-MEK5 binding to MEKK2 WT; actives lie on both sides | Q9Y2U5 | AID 1531 | hit rate 1.1% among 290,000; in the data active means binding response below about 67% or above about 130%
MEKK2wt confirm = raises or lowers MEK5 binding to wildtype human MEKK2, retest | hit rate 2.4% among 5,900 | bead flow cytometry, Alexa488-MEK5 binding to MEKK2 WT; actives lie on both sides | shares compounds with MEKK3 PB1 HTS | binding response (% of control), % at 10 µM; in the data active means binding response below about 16% or above about 210%; inactive means in between
MEKK2mut confirm = signal of MEK5 binding to mutant human MEKK2, retest; bead flow cytometry, Alexa488-MEK5 binding to MEKK2 mutant; shares compounds with MEKK3 PB1 HTS; percent response, % at 10 µM; hit rate 2% among 5,900; in the data active means percent response mostly above about 71%, no sharp cut-off; inactive means mostly below about 38%;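 further: higher means compound restores mutant binding toward wildtype level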
MEKK3-MEK5 inh = confirmation of inhibitors of MEK5 binding to human MEKK3; bead flow cytometry, Alexa488-MEK5 binding to MEKK3; hits give low values; shares compounds with MEKK3 PB1 HTS; hit rate 1.8% among 5,900; binding response (% of control), % at 10 µM; AID 1894;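 active means binding response below 72% of control, or above a set upper limit, though filed actives all read lower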
A number is an active result; [ ] = remark or other dose.

CSc1ccc(CN(C)CC(=O)Nc2ccc(NC(C)=O)cc2)cc1 was read as ABCB1 inh inactive, ABCG2 inh inactive, Efflux pump inh inactive, MEKK3 PB1 HTS inactive, MEKK2mut PB1 HTS inactive and MEKK2wt PB1 HTS inactive.
`CC(C)(C)c1cc(-c2n[nH]c(=S)n2-c2ccccc2F)n[nH]1` gave Efflux pump inh inactive, MEKK3 PB1 HTS inactive, MEKK2mut PB1 HTS inactive and MEKK2wt PB1 HTS inactive.
`Cc1ccc(C2CC(c3cccs3)=NN2S(=O)(=O)c2ccc(C)cc2)cc1` (stereo not drawn) gave ABCB1 inh inactive, ABCG2 inh inactive, Efflux pump inh inactive, MEKK3 PB1 HTS inactive, MEKK2mut PB1 HTS inactive, MEKK2wt PB1 HTS 61.0[inhibitor], MEKK2wt confirm inactive, MEKK2mut confirm inactive and MEKK3-MEK5 inh inactive.
`COc1cccc2[nH]c3c(N4CCc5ccccc5C4)ncnc3c12` gave Efflux pump inh inactive, MEKK3 PB1 HTS inactive, MEKK2mut PB1 HTS inactive, MEKK2wt PB1 HTS 147, MEKK2wt confirm inactive, MEKK2mut confirm inactive and MEKK3-MEK5 inh inactive.
`Cc1ccc2nc(N(CCCN(C)C)C(=O)c3ccc(S(=O)(=O)N(C)C)cc3)sc2c1` gave ABCB1 inh inactive, ABCG2 inh inactive, Efflux pump inh inactive, MEKK3 PB1 HTS inactive, MEKK2mut PB1 HTS inactive and MEKK2wt PB1 HTS inactive.
For CCC(=O)N(CC(=O)Nc1sc(C)c(C)c1C(N)=O)C1CCCCC1 the results were ABCB1 inh inactive, ABCG2 inh inactive, Efflux pump inh inactive, MEKK3 PB1 HTS inactive, MEKK2mut PB1 HTS inactive and MEKK2wt PB1 HTS inactive.
`COc1cc2c(C(=O)NCCCOC(C)C)cn(CC(C)C)c(=O)c2cc1OC` gave ABCB1 inh inactive, ABCG2 inh inactive, Efflux pump inh inactive, MEKK3 PB1 HTS 81.0[inhibitor], MEKK2mut PB1 HTS inactive, MEKK2wt PB1 HTS inactive, MEKK2wt confirm inactive, MEKK2mut confirm inactive and MEKK3-MEK5 inh inactive.
O=C(Nc1ccc(Cl)cc1)NC1CCCCC1 was read as ABCB1 inh inactive, ABCG2 inh inactive, Efflux pump inh inactive, MEKK3 PB1 HTS 1.0[inhibitor], MEKK2mut PB1 HTS inactive, MEKK2wt PB1 HTS -1.0[inhibitor], MEKK2wt confirm inactive, MEKK2mut confirm inactive and MEKK3-MEK5 inh inactive.
COc1cccc(NC(=O)N2CCCC2C(=O)NCc2ccccc2)c1 (stereo not drawn) was read as ABCB1 inh inactive, ABCG2 inh inactive, Efflux pump inh inactive, MEKK3 PB1 HTS 63.0[inhibitor], MEKK2mut PB1 HTS inactive, MEKK2wt PB1 HTS 55.0[inhibitor], MEKK2wt confirm inactive, MEKK2mut confirm inactive and MEKK3-MEK5 inh inactive.
For O=C(NCC(=O)N(c1ccccc1)C(C(=O)NCC1CCCO1)c1ccccc1)c1ccco1 (stereo not drawn) the results were ABCB1 inh inactive, ABCG2 inh inactive, Efflux pump inh inactive, MEKK3 PB1 HTS 125.0, MEKK2mut PB1 HTS inactive, MEKK2wt PB1 HTS inactive, MEKK2wt confirm inactive, MEKK2mut confirm inactive and MEKK3-MEK5 inh inactive.
COc1cccc(-c2ccc(NC(=O)C3CCCN(Cc4nccn4C)C3)cc2)c1 (stereo not drawn) was read as Efflux pump inh inactive, MEKK3 PB1 HTS inactive, MEKK2mut PB1 HTS inactive and MEKK2wt PB1 HTS inactive.
CC(C)(C)S(=O)(=O)c1cnc(-c2cnccn2)nc1N was read as Efflux pump inh inactive, MEKK3 PB1 HTS 134, MEKK2mut PB1 HTS inactive, MEKK2wt PB1 HTS inactive, MEKK2wt confirm inactive, MEKK2mut confirm inactive and MEKK3-MEK5 inh inactive.
COc1ccc(S(=O)(=O)NC(C)C)cc1C(=O)N1CCOCC1 was read as ABCB1 inh inactive, ABCG2 inh inactive, Efflux pump inh inactive, MEKK3 PB1 HTS inactive, MEKK2mut PB1 HTS inactive, MEKK2wt PB1 HTS -2.0[inhibitor], MEKK2wt confirm inactive, MEKK2mut confirm inactive and MEKK3-MEK5 inh inactive.
COc1ccc(CNC(=O)C2CCCN(S(=O)(=O)c3ccc4c(c3)C(C)(C)C(=O)N4C)C2)cc1 (stereo not drawn) was read as Efflux pump inh inactive, MEKK3 PB1 HTS 2.0[inhibitor], MEKK2mut PB1 HTS inactive, MEKK2wt PB1 HTS 0.0[inhibitor], MEKK2wt confirm inactive, MEKK2mut confirm inactive and MEKK3-MEK5 inh inactive.
`O=C(Nc1ccc(S(=O)(=O)N2CCOCC2)cc1)c1ccc(Br)o1` gave ABCB1 inh inactive, ABCG2 inh inactive, Efflux pump inh inactive, MEKK3 PB1 HTS inactive, MEKK2mut PB1 HTS inactive and MEKK2wt PB1 HTS inactive.
O=c1cc(CNc2cc(Cl)ccc2Cl)nc2sccn12 was read as ABCB1 inh inactive, ABCG2 inh inactive, Efflux pump inh inactive, MEKK3 PB1 HTS inactive, MEKK2mut PB1 HTS inactive and MEKK2wt PB1 HTS inactive.
For CCNc1nc(NCC)nc(N/N=C/c2ccc(Br)cc2)n1 the results were ABCB1 inh inactive, ABCG2 inh inactive, Efflux pump inh inactive, MEKK3 PB1 HTS inactive, MEKK2mut PB1 HTS inactive and MEKK2wt PB1 HTS inactive.
O=C(NCC(=O)N(c1ccc(F)cc1)C(C(=O)NC1CCCC1)c1cccnc1)c1cccs1 (stereo not drawn) was read as ABCB1 inh inactive, ABCG2 inh inactive, Efflux pump inh inactive, MEKK3 PB1 HTS inactive, MEKK2mut PB1 HTS inactive and MEKK2wt PB1 HTS inactive.
`CCN(Cc1ccccc1)S(=O)(=O)c1ccc(C(=O)N(CCCN(C)C)c2nc3cc4c(cc3s2)OCO4)cc1` gave Efflux pump inh inactive, MEKK3 PB1 HTS inactive, MEKK2mut PB1 HTS 39, MEKK2wt PB1 HTS 202, MEKK2wt confirm inactive, MEKK2mut confirm inactive and MEKK3-MEK5 inh inactive.
`COCCNC(=S)N=Nc1c(O)[nH]c2ccc([N+](=O)[O-])cc12` gave Efflux pump inh inactive, MEKK3 PB1 HTS inactive, MEKK2mut PB1 HTS inactive and MEKK2wt PB1 HTS inactive.
For COc1ccc(NC(=O)C2C3C=CC4(O3)C2C(=O)N(CCN2CCCCC2)C4C(=O)NC2CCCC(C)C2C)cc1 (stereo not drawn) the results were Efflux pump inh inactive, MEKK3 PB1 HTS inactive, MEKK2mut PB1 HTS inactive and MEKK2wt PB1 HTS inactive.
For N#CCCN(C(=O)COC(=O)c1ccc2c(=O)n3c(nc2c1)CCC3)c1ccccc1 the results were ABCB1 inh inactive, ABCG2 inh inactive, Efflux pump inh inactive, MEKK3 PB1 HTS inactive, MEKK2mut PB1 HTS inactive and MEKK2wt PB1 HTS inactive.
For CCOC(=O)Cc1csc(NC(=O)COc2ccc(OC)cc2)n1 the results were ABCB1 inh inactive, ABCG2 inh inactive, Efflux pump inh inactive, MEKK3 PB1 HTS inactive, MEKK2mut PB1 HTS inactive and MEKK2wt PB1 HTS inactive.
`N#C/C(=C\c1cn(CCOc2ccccc2)c2ccccc12)C(=O)NCc1cccs1` gave ABCB1 inh inactive, ABCG2 inh inactive, Efflux pump inh inactive, MEKK3 PB1 HTS inactive, MEKK2mut PB1 HTS inactive and MEKK2wt PB1 HTS inactive.
`CCOc1ccccc1NC(=O)NC1CCN(CC(=O)Nc2ccc3c(c2)OCCO3)CC1` gave ABCB1 inh inactive, ABCG2 inh inactive, Efflux pump inh inactive, MEKK3 PB1 HTS 75[inhibitor], MEKK2mut PB1 HTS inactive, MEKK2wt PB1 HTS inactive, MEKK2wt confirm inactive, MEKK2mut confirm inactive and MEKK3-MEK5 inh inactive.

Assay outcomes: PubChem, NMMLSC
